Experimental data gathered from unrelated publications.
Each line is one published result; the experiments were not run side by side.
SLC22A11: Solute carrier family 22 member 11 (SLC22A11, Homo sapiens, UniProt Q9NSA0)
RIOK1: Serine/threonine-protein kinase RIO1 (RIOK1, Homo sapiens, UniProt Q9BRS2)
CD209: CD209 antigen (CD209, Homo sapiens, UniProt Q9NNX6)
OPRD1: Delta-type opioid receptor (OPRD1, Homo sapiens, UniProt P41143)

O=C(N/N=C/c1ccc([N+](=O)[O-])o1)c1cc([N+](=O)[O-])cc([N+](=O)[O-])c1O  inhibition (SLC22A11; transporter uptake, inhibitor; 25 µM): 78.3%
COc1ccc2oc(-c3ccc4nc(N)oc4c3)c/c(=N\c3ccccc3NC(=O)CCN)c2c1  remaining binding (Transient receptor potential cation channel subfamily M member 7 (TRPM7, Homo sapiens, UniProt Q96QT4); binding; 1 µM): 106%
CCCCC(=O)Nc1ccc(-c2ccc3ncn(CCC)c(=O)c3c2)cn1  remaining binding (RIOK1; binding, competition with immobilised ligand; 0.5 µM): 100%
C[C@]1(O)CCCN(c2nc(Nc3ccc(S(=O)(=O)N[C@H]4CC[C@H](CN5CCN(c6ccc(C7CCC(=O)NC7=O)cc6F)CC5)CC4)cc3F)ncc2C(F)(F)F)C1 (stereo partly drawn)  remaining binding (RIOK1; binding, competition with immobilised ligand; 1 µM): 100%
CN(CCOc1ccc(CC2SC(=O)NC2=O)cc1)c1ccccn1 (stereo not drawn)  inhibition (SLC22A11; transporter uptake, inhibitor; 25 µM): 94.1%
COc1c(Nc2cc(C(F)(F)F)cc(C(F)(F)F)c2)c(=O)c1=O  kinact/KI (CD209; cell-free assay, inhibitor; pH 7.4): 0.916 M⁻¹ s⁻¹
C1=C/COCc2cc(ccc2OCCN2CCCC2)Nc2nccc(n2)-c2cccc(c2)COC/1  remaining signal (Tyrosine-protein kinase ITK/TSK (ITK, Homo sapiens, UniProt Q08881); cell-free assay; 0.1 µM): 90%
CC(C)=CCCC1(C)C=Cc2c(O)c3c(c(CC=C(C)C)c2O1)OC12C(=CCCC1C(C)(C)O[C@@]2(C/C=C(\C)C(=O)O)C(=O)O)C3=O (stereo partly drawn)  inhibition (SLC22A11; transporter uptake, inhibitor; 25 µM): 87.8%
C[C@]1(O)CCCN(c2nc(Nc3ccc(S(=O)(=O)N[C@H]4CC[C@H](CN5CCN(c6ccc(C7CCC(=O)NC7=O)cc6F)CC5)CC4)cc3Cl)ncc2C(F)(F)F)C1 (stereo partly drawn)  remaining binding (RIOK1; binding, competition with immobilised ligand; 1 µM): 88%
CCN1/C(=C/C(C)=O)Sc2ccc(F)cc21  inhibition (OPRD1; ligand displacement, radioligand; 10 µM): 0.37%
O=C(O)CCc1nc(-c2ccccc2)c(-c2ccccc2)o1  inhibition (SLC22A11; transporter uptake, inhibitor; 25 µM): 81.6%
C#Cc1cc(-c2cc(Nc3nc(N[C@@H](C)c4ccc(F)cn4)ncc3Cl)n[nH]2)ccc1C=O  inhibition (Serine/threonine-protein kinase SIK2 (SIK2, Homo sapiens, UniProt Q9H0K1); enzyme activity, inhibitor; 0.2 µM): 97.4%
Cc1cc(O)c(-c2ccc([C@@H](C)CN(C)C)cc2)c2c1[nH]c(=O)c1sccc12  inhibition (Serine/threonine-protein kinase Nek8 (NEK8, Homo sapiens, UniProt Q86SG6); enzyme activity, inhibitor; 0.1 µM): 4.95%
NC/C(=C\F)COc1cccc(Cn2c(=S)[nH]c(=O)c3[nH]cnc32)c1  inhibition (Diamine oxidase [copper-containing] (AOC1, Homo sapiens, UniProt P19801); enzyme activity, inhibitor; 1 µM): 2.46%
O=C(ON1C(=O)CCC1=O)c1cc(C(F)(F)F)cc(C(F)(F)F)c1  kinact (CD209; cell-free assay; pH 7.4): 0.00574 s⁻¹
Cc1cc(S(=O)(=O)N[C@H]2CC[C@H](CN3CCN(c4ccc(C5CCC(=O)NC5=O)cc4F)CC3)CC2)ccc1Nc1ncc(C(F)(F)F)c(N2CCC[C@](C)(O)C2)n1 (stereo partly drawn)  remaining binding (RIOK1; binding, competition with immobilised ligand; 1 µM): 79%
Cc1cc(F)cc2c(CCC(=O)N[C@@H]3C(=O)NC[C@H]3O)c(-c3ccc(F)cc3)[nH]c12  inhibition (OPRD1; cell-free assay; 10 µM): 1%
CCCCC1=NC2(CCCC2)C(=O)N1Cc1ccc(-c2ccccc2-c2nnn[nH]2)cc1  inhibition (SLC22A11; transporter uptake, inhibitor; 25 µM): 50 to 90%
